Active and inactive are the calls of the source. The rule behind the calls is not given here.
Experiments:
[1] = target: T1, Retinal dehydrogenase 2 (Gallus gallus) (UniProt O93344); assay: Inhibition of N-terminal His6-tagged recombinant chick RALDH2 expressed in Escherichia coli BL21(DE3) cells up to 500 nM using RAL as substrate assessed as rate of inactivation preincubated up to 40 mins followed by substrate addition and measured after 30 mins in presence of NADH by fluorescence assay
T1 sequence (whole entry): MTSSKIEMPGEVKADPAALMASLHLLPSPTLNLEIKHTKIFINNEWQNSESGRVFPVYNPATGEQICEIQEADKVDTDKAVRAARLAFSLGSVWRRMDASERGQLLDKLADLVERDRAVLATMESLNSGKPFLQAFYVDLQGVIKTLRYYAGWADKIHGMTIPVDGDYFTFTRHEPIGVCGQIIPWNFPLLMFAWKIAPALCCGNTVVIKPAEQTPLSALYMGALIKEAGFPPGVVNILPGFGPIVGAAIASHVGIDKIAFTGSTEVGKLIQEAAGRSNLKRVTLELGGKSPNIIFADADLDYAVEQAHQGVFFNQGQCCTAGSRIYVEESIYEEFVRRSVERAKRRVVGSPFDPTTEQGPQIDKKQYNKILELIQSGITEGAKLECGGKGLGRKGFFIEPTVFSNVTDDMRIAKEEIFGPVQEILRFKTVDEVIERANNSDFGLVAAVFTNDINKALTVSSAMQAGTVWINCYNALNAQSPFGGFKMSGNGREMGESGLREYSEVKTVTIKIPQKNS
Summary of the method: (§1)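 Chick RALDH2 pre-incubated 10, 20 and 40 min with 0–500 nM inhibitor, then assayed with retinaldehyde/NAD+ by fluorimetric NADH. kobs taken from linear regression of log % activity remaining versus pre-incubation time. KI and kinact obtained by nonlinear regression of kobs versus inhibitor concentration.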

[2] = target: T2, Aldehyde dehydrogenase 1A1 (Gallus gallus) (UniProt P27463); assay: Irreversible inhibition of N-terminal His6-tagged recombinant chick RALDH1 expressed in Escherichia coli BL21(DE3) cells using RAL as substrate assessed as reduction in enzyme Vmzx preincubated for 20 mins followed by substrate addition and measured after 30 mins in presence of NADH by fluorescence assay
T2 sequence (whole entry): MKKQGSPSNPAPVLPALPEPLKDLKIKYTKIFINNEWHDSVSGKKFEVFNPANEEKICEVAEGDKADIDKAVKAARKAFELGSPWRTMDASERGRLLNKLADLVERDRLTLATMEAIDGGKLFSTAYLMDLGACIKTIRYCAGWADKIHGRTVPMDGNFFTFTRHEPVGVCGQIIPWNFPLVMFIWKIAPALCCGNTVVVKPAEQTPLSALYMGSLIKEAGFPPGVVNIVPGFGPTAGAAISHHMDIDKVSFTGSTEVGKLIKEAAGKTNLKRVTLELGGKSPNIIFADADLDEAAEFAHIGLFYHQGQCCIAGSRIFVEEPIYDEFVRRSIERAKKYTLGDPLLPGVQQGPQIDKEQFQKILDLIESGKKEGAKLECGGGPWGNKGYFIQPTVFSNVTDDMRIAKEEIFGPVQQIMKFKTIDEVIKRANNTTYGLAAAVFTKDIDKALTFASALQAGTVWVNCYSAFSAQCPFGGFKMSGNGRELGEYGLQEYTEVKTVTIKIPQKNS

[3] = target: T3, Aldehyde dehydrogenase, mitochondrial (Homo sapiens, UniProt P05091); assay: Inhibition of N-terminal His6-tagged recombinant human mitochondrial ALDH2 using propionaldehyde as substrate measured after 30 mins in presence of NADH by Morrison's plot analysis
T3 sequence (P05091 whole entry): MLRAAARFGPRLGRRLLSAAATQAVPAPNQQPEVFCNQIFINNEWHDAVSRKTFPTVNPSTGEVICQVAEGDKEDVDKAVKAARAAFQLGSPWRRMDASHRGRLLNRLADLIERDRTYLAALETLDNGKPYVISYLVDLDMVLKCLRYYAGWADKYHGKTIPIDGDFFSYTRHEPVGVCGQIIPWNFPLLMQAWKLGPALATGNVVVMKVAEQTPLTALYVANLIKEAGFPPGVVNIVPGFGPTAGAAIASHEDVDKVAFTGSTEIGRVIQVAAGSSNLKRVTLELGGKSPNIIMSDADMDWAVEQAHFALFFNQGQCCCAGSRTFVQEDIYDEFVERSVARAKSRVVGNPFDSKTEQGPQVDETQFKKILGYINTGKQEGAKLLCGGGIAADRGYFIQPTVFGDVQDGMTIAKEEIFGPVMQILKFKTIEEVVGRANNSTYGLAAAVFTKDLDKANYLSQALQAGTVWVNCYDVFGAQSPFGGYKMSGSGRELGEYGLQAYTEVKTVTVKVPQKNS

[4] = target: T1, Retinal dehydrogenase 2 (Gallus gallus); assay: Inhibition of N-terminal His6-tagged recombinant chick RALDH2 expressed in Escherichia coli BL21(DE3) cells up to 500 nM using RAL as substrate assessed as inactivation rate constant preincubated up to 40 mins followed by substrate addition and measured after 30 mins in presence of NADH by fluorescence assay; summary of the method: as §1
[5] = target: T1, Retinal dehydrogenase 2 (Gallus gallus); assay: (§2) Inhibition of N-terminal His6-tagged recombinant chick RALDH2 expressed in Escherichia coli BL21(DE3) cells at 250 nM using RAL as substrate assessed as remaining activity preincubated for 20 mins followed by all-trans-retinaldehyde and substrate addition measured after 30 mins in presence of NAD+ by fluorescence assay
Summary of the method: (§3)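 Chick RALDH2 (91 nM) pre-incubated with 250 nM inhibitor for 0–80 min at 37°C, alone or with 250 μM retinaldehyde or 250 μM NAD+. Reaction then started with the missing substrate and/or cofactor (250 μM retinaldehyde, 4 mM NAD), 30 min at 37°C. Fluorimetric NADH; % activity remaining. Triplicates.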

[6] = target: T1, Retinal dehydrogenase 2 (Gallus gallus); assay: Inhibition of N-terminal His6-tagged recombinant chick RALDH2 expressed in Escherichia coli BL21(DE3) cells at 250 nM using RAL as substrate assessed as remaining activity incubated up to 80 mins in presence of all-trans-retinaldehyde folowed by substrate addition and measured after 30 mins in presence of NAD+ by fluorescence assay; summary of the method: as §3
Gallus gallus [7] = organism: Gallus gallus; assay: (§4) Inhibition of N-terminal His6-tagged recombinant chick RALDH3 expressed in Escherichia coli BL21(DE3) cells at 500 nM using RAL as substrate assessed as Vmax preincubated for 20 mins followed by substrate addition and measured after 30 mins in presence of NADH by fluorescence assay (reference value: 107.3 +/- 15.97 pmol/microM/min)
Retinal dehydrogenase 2 = target: T4, Retinal dehydrogenase 2 (Gallus gallus, UniProt O93344); assay: Inhibition of RALDH2 in living intact choroid isolated from 4 day recovering chick eyes assessed as inhibition of ATRA synthesis after 24 hrs in presence of […]
T4 sequence (O93344 whole entry): T1 sequence (whole entry)

Gallus gallus [8] = organism: Gallus gallus; assay: as §4, with “250” for “500”, “Km” for “Vmax”, “84.45” for “107.3”, “30.99 microM)” for “15.97 pmol/microM/min)”
[9] = target: T1, Retinal dehydrogenase 2 (Gallus gallus); assay: as §2, with “80” for “20”; summary of the method: as §3
HEK293 = assay: Cytotoxicity against doxycycline-inducible chicken RALDH2 expressing HEK293 cells by measuring ATP production after 24 hrs by CelTiter-Glo assay; format: cell-based; conditions: Homo sapiens, HEK293, 24 h
Summary of the method: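 (Dox)RALDH2-eGFP HEK293 cells seeded at 10,000/well in DMEM + 10% FBS for 24 h, then switched to DMEM with 0.1% FBS containing 0–50 μM compound in DMSO (<0.5%) for 24 h at 37°C, 5% CO2. ATP read by luminescence and expressed as % of vehicle (0.5% DMSO) control. Two experiments, n = 5 per concentration.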

[10] = target: T1, Retinal dehydrogenase 2 (Gallus gallus); assay: as §2, with “40” for “20”; summary of the method: as §3

kobs [1]: 2.8e-05 to 0.012 min⁻¹ | inhibition [2]: Active | Ki [3]: Not Active | Kinact [4]: 0.0159 min⁻¹ | Activity [5]: 27.8% | inhibition [6]: Active | EC50 (Retinal dehydrogenase 2): 0.12 µM | Activity [9]: 16.5% | Activity [10]: 16.3%
Structure (SMILES): CC1=C(/C=C/C(C)=C/C=C/C(C)=C/C(=O)C(Cl)Cl)C(C)(C)CCC1
Vmax (Gallus gallus [7]): 21.6 pmol/µM/min | Km (Gallus gallus [8]): 46.1 µM | IC50 (HEK293): 3.09 µM

Reference: ChEMBL document CHEMBL4261642, “Design, synthesis, and ex vivo evaluation of a selective inhibitor for retinaldehyde dehydrogenase enzymes” (Bioorg Med Chem, 2018)
